From ChEMBL document CHEMBL1123363, “(5-Amino-1,3-dimethyl-1H-pyrazol-4-yl)(2-fluorophenyl)methanones . A series of novel potential antipsychotic agents” (J Med Chem, 1986)

What was measured:
[1] = target: Muscarinic acetylcholine receptor; experiment: Binding affinity against Muscarinic acetylcholine receptor in rat brain using [3H]- QNB; type: tissue-based
How it was run: (§1)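 Muscarinic sites in rat brain stem membranes (male Long-Evans, 150–250 g), labelled with [3H]quinuclidinyl benzilate at 0.03 nM final. Oxotremorine at 100 μM final served as the reference displacer. IC50 from four or five concentrations by nonlinear curve fitting.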

[2] = target: Serotonin 1 (5-HT1) receptor (Rattus norvegicus, UniProt P28564+P30940+P19327+P28565); experiment: Binding affinity against serotonin-1 receptor in rat brain using [3H]5-HT; type: tissue-based
How it was run: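 Serotonin-1 binding in rat cortex membranes (male Long-Evans, 150–250 g) with [3H]-5-HT at 2.0 nM final. (+)-Butaclamol at 1 μM final was the reference. IC50 from four or five concentrations by nonlinear curve fit.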

[3] = target: Dopamine receptor (Rattus norvegicus) (UniProt P25115+P19020+P30729+P18901+P61169); experiment: Compound was tested for its effect on norepinephrine turnover in rat at dose of 10+/-250 mg/kg; type: functional, organism-based; settings: in the assay text read “64+/-250 mg/kg” for “10+/-250 mg/kg”
How it was run: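 Male Long-Evans rats were given vehicle or agent ip 30 min before α-methyl-p-tyrosine (250 mg/kg) and killed 4 h after it. Brain NE and DA were isolated on Sephadex G-10 and measured spectrofluorometrically. Values are percent of vehicle-treated, with at least five determinations per value.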

Adenosine receptor A1 = target: T1, Adenosine receptor A1 (Rattus norvegicus, UniProt P25099); experiment: Binding affinity towards rat brain adenosine A1 receptor using [3H]- CHA
T1 sequence (P25099 whole entry): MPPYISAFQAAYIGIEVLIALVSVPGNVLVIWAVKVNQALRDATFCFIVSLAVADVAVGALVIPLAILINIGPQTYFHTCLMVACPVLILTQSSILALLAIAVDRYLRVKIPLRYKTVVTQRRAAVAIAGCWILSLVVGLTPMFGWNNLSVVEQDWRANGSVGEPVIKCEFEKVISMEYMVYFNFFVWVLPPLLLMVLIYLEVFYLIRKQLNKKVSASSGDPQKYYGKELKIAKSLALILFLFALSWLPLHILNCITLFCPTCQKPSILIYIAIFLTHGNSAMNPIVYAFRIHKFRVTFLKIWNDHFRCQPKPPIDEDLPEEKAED
How it was run: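 Adenosine A1 binding in membranes of rat whole brain minus brain stem and cerebellum (male Long-Evans, 150–250 g), using [3H]-CHA at 1.0 nM final. Theophylline at 1 mM final was the reference. IC50 from four or five concentrations by nonlinear fit.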

[4] = target: Beta-2 adrenergic receptor (Rattus norvegicus, UniProt P10608); experiment: Binding affinity against beta-2 adrenergic receptor in rat brain using [3H]DHA; type: tissue-based
How it was run: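 β2 binding on rat cerebellum membranes (male Long–Evans rats, 150–250 g) with [3H]dihydroalprenolol, 0.5 nM final. Nonspecific binding defined with (-)-alprenolol, 1 μM final. IC50 from four or five concentrations by nonlinear curve fit.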

Rattus norvegicus [5] = experiment: Inhibition of conditional avoidance in rats after peroral administration; type: functional; settings: po
How it was run: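 Fasted male Wistar rats (150–250 g) were trained to jump to a platform at a buzzer to avoid grid shock (1.1 mA/s). After oral dosing they were tested every 20 min for 6 h over 19 trials, 10 rats per dose, each rat used once. Peak effect was the mean of the four consecutive trials with the largest effect, computed from response latency. ED50 read graphically from at least three doses.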

[6] = target: T2, Adrenergic receptor alpha-2 (Rattus norvegicus, UniProt P22086+P19328+P22909); experiment: Binding affinity against the alpha-2 adrenergic receptor using [3H]- clonidine; type: protein assay
T2 sequence (P22086 whole entry): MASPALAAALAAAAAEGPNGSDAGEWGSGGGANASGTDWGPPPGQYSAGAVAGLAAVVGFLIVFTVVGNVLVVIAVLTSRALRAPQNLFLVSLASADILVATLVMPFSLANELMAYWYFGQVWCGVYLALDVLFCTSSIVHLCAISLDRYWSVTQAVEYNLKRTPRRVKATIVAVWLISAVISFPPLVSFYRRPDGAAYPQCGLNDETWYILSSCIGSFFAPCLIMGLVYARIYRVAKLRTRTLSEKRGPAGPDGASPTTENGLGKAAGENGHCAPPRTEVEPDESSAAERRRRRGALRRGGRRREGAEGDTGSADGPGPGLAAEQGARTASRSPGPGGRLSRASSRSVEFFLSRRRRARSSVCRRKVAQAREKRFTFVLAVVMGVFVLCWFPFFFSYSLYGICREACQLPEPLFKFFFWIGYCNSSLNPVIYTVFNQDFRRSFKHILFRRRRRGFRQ
T2 sequence (P19328 whole entry): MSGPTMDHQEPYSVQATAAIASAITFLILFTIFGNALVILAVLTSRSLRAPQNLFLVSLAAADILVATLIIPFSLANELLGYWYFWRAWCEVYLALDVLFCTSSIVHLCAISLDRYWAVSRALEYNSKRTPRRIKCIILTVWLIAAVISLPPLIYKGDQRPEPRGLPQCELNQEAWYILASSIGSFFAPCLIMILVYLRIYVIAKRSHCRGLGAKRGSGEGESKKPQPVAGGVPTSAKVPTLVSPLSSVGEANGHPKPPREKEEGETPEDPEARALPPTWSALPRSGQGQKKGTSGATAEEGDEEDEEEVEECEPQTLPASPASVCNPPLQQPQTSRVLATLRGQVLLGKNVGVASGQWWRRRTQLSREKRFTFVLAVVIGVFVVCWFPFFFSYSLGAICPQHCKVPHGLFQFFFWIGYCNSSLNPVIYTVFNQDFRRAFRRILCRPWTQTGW
T2 sequence (P22909 whole entry): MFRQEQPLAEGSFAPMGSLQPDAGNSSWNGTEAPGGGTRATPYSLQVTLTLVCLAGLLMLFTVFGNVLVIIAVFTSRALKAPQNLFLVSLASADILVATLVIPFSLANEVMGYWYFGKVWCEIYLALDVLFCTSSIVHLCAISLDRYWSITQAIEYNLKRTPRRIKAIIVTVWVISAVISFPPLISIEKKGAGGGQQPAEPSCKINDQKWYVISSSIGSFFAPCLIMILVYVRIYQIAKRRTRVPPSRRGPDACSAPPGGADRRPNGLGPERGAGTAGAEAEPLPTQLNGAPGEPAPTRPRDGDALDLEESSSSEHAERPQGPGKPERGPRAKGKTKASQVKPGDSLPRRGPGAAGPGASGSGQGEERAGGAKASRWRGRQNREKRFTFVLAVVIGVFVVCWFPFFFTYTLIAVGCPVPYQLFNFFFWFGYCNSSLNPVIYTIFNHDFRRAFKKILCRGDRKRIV
How it was run: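 α2 sites in rat cerebral cortex membranes (male Long-Evans, 150–250 g) labelled with [3H]clonidine at 0.4 nM final. (-)-Norepinephrine at 10 μM final was the reference. IC50 from four or five concentrations by nonlinear fit.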

[7] = target: Muscarinic acetylcholine receptor; experiment: Binding affinity against the Muscarinic acetylcholine receptor using [3H]- QNB; type: protein assay, Rattus norvegicus; how it was run: as §1
Rattus norvegicus [8] = experiment: Compound was tested for its antagonized affect on the accumulation of the brain dopamine induced by butyrolactone (GBL) at 25 mg/kg after intraperitoneal administration; type: functional; set-up: scale not given: the % may be the effect or the level left
How it was run: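 Rats received test compound ip 30 min before γ-butyrolactone (750 mg/kg ip) and were killed 1 h after GBL. Dopamine in brain minus brain stem and cerebellum (four to six rats) was measured spectrofluorometrically and expressed as % of the GBL-treated group.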

Sequence of Beta-2 adrenergic receptor (P10608 whole entry): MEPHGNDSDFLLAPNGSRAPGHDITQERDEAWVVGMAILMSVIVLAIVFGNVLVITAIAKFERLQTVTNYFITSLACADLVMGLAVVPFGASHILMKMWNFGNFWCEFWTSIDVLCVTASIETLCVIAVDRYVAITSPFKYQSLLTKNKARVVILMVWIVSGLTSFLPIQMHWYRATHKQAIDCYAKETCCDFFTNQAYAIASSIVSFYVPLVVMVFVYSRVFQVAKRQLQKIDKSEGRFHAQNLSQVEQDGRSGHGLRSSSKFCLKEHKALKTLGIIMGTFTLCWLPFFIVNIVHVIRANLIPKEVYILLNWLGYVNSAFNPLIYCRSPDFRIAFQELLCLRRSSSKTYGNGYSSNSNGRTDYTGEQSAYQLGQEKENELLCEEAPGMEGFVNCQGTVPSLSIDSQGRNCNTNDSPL

IC50 [1] [µM]	IC50 [2] [µM]	Control [3] [%]	IC50 (Adenosine receptor A1) [µM]	IC50 [4] [µM]	IC50 [6] [µM]	IC50 [7] [µM]	Compound	ED50 (Rattus norvegicus [5]) [mg/kg]	Control (Rattus norvegicus [8]) [%]
> 10	> 10	53.7	> 10	> 10	–	–	Cc1nn(C)c(NC(=O)CNCCCN2CCCCC2C)c1C(=O)c1ccccc1F (centres undefined)	–	–
–	–	–	–	–	> 10	> 10	CCN(CC)CC(=O)Nc1c(C(=O)c2ccccc2F)c(C)nn1C	18	85.5
